≈ marks a conversion by molar mass, not a printed value.
Legend:
Hepatitis C virus = assay: Antiviral activity against HCV genotype 1b infected in Huh5-2 cells assessed as inhibition of viral replication after 4 days by luciferase reporter gene assay; assay type: functional, organism-based, Hepacivirus hominis, Huh-5-2; conditions: Hepatitis C virus, genotype 1b, Huh-5-2, 96 h
Method in brief: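 Huh 5-2 cells carrying the HCV subgenomic luciferase replicon were seeded at 5 × 10³/well with compound and incubated 4 days at 37 °C. Medium was removed and luciferase activity quantified. EC50 is the minimum concentration reducing replicon-driven luciferase signal by 50%.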

[1] = Antiviral activity against BVDV NADL infected in MDBK cells assessed as inhibition of virus-induced cytopathic effect formation after 5 days by MTS assay; assay type: functional, cell-based, Bovine viral diarrhea virus 1-NADL; conditions: Bovine viral diarrhea virus isolates and strains, 120 h
Method in brief: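 MDBK cells were seeded at 5 × 10³/well in MEM-FCS and held 24 h at 37 °C, 5% CO₂. Medium was replaced with 5-fold serial compound dilutions, then BVDV inoculum was added at MOI 2. CPE was read by MTS as OD at 490 nm. EC50 is the concentration giving 50% protection against virus-induced CPE, by linear interpolation.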

[2] = Selectivity index, ratio of CC50 for MDBK cells to EC50 for BVDV NADL infected in MDBK cells
Method in brief: (§1)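 Selectivity index is the ratio of CC50 from the 3-day MTS/PMS proliferation assay to EC50 in the same cell line. For Huh 5-2 the EC50 is from the luciferase replicon assay; for MDBK it is from the MTS CPE assay.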

[3] = Cytotoxicity against MDBK cells assessed as growth inhibition after 3 days by MTS assay; assay type: cell-based, Bos taurus; conditions: cattle
Method in brief: (§2)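 MDBK or Huh 5-2 cells were seeded at 5 × 10³/well in MEM-FCS, with serial compound dilutions added 24 h later. Cells proliferated 3 days at 37 °C, then metabolic activity was read by MTS/PMS. CC50 is the concentration inhibiting proliferation of exponentially growing cells by 50%, by linear interpolation.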

[4] = Selectivity index, ratio of CC50 for Huh5-2 cells to EC50 for HCV genotype 1b infected in Huh5-2 cells; set-up: species or system Huh-5-2; method in brief: as §1
[5] = Cytotoxicity against human Huh5-2 cells assessed as growth inhibition after 3 days by MTS assay; assay type: cell-based, Huh-5-2; method in brief: as §2

| EC50 (Hepatitis C virus) [µg/mL] | Compound | EC50 [1] [µg/mL] | Ratio CC50/EC50 [2] | CC50 at 72 h [3] [µg/mL] | Ratio CC50/EC50 [4] | CC50 at 72 h [5] [µg/mL] |
| --- | --- | --- | --- | --- | --- | --- |
| 3.8 (≈ 7.99 µM) | COc1ccccc1-c1nc2ccc(-c3ccsc3)nn2c1-c1cccc(-c2cccc(O)c2)c1 | > 100 | – | > 100 | 20.8 | 78.5 (≈ 165 µM) |
| 5 (≈ 11.7 µM) | CC(C)(C)c1nc2ccc(-c3ccsc3)nn2c1-c1cccc(-c2ccc(O)cc2)c1 | 14.2 (≈ 33.4 µM) | >7.1 | > 100 | 3 | 15 (≈ 35.2 µM) |
| 11.1 (≈ 24.7 µM) | COc1ccccc1-c1nc2ccc(-c3ccsc3)nn2c1-c1cccc(-c2ccoc2)c1 | > 100 | – | > 100 | 1.4 | 15.7 (≈ 34.9 µM) |
| 64.5 (≈ 148 µM) | c1ccc(-c2cccc(-c3c(-c4ccsc4)nc4ccc(-c5ccsc5)cn34)c2)cc1 | 6.6 (≈ 15.2 µM) | >15.2 | > 100 | >1.8 | > 115 |
| 22.7 (≈ 55.4 µM) | CC(C)(C)c1nc2ccc(-c3ccsc3)nn2c1-c1cccc(-c2ccccc2)c1 | 37.9 (≈ 92.5 µM) | >2.6 | > 100 | 2.8 | 63.2 (≈ 154 µM) |
| 11.2 (≈ 25 µM) | Fc1ccc(-c2nc3ccc(-c4ccsc4)nn3c2-c2cccc(-c3ccccc3)c2)cc1 | 1.7 (≈ 3.8 µM) | 8 | 13 (≈ 29 µM) | 1.2 | 13.4 (≈ 29.9 µM) |
| 52.4 (≈ 114 µM) | COc1cccc(-c2nc3ccc(-c4ccsc4)cn3c2-c2cccc(-c3ccccc3)c2)c1 | 15 (≈ 32.7 µM) | >6.7 | > 100 | 1.6 | 85.2 (≈ 186 µM) |
| 18.8 (≈ 47.9 µM) | COc1ccccc1-c1nc2ccccn2c1-c1cccc(-c2ccc(O)cc2)c1 | 17.7 (≈ 45.1 µM) | >5.6 | > 100 | 2.3 | 43.8 (≈ 112 µM) |
| 30.1 (≈ 70.7 µM) | CC(C)(C)c1nc2ccc(-c3ccsc3)nn2c1-c1cccc(-c2ccccc2O)c1 | > 100 | – | > 100 | 2.5 | 75.3 (≈ 177 µM) |
| 13.5 (≈ 35.5 µM) | Oc1ccc(-c2cccc(-c3c(-c4ccc(F)cc4)nc4ccccn34)c2)cc1 | – | – | – | 5.1 | 69.5 (≈ 183 µM) |
| 2.4 (≈ 5.05 µM) | COc1ccccc1-c1nc2ccc(-c3ccsc3)nn2c1-c1cccc(-c2ccc(O)cc2)c1 | > 100 | – | > 100 | 9.2 | 22.1 (≈ 46.5 µM) |
| 3.5 (≈ 8.92 µM) | COc1ccccc1-c1nc2ccccn2c1-c1cccc(-c2cccc(O)c2)c1 | – | – | – | 11.4 | 40.3 (≈ 103 µM) |
| 15.1 (≈ 33.6 µM) | COc1ccccc1-c1nc2ccc(-c3ccsc3)nn2c1-c1cccc(-c2ccco2)c1 | – | – | – | 3.6 | 54.3 (≈ 121 µM) |

More lines, now with the values behind:

| Compound | EC50 (Hepatitis C virus) [µg/mL] | EC50 [1] [µg/mL] | Ratio CC50/EC50 [2] | CC50 at 72 h [3] [µg/mL] | Ratio CC50/EC50 [4] | CC50 at 72 h [5] [µg/mL] |
| --- | --- | --- | --- | --- | --- | --- |
| Fc1ccc(-c2nc3ccccn3c2-c2cccc(-c3ccc(Cl)cc3)c2)cc1 | 5.9 (≈ 14.8 µM) | 3 (≈ 7.52 µM) | 4.3 | 12.7 (≈ 31.8 µM) | 9.7 | 57.5 (≈ 144 µM) |
| COc1cccc(-c2cccc(-c3c(-c4ccc(F)cc4)nc4ccccn34)c2)c1 | 4.3 (≈ 10.9 µM) | 3.1 (≈ 7.86 µM) | 3.7 | 11.5 (≈ 29.2 µM) | 11.8 | 50.2 (≈ 127 µM) |
| COc1ccccc1-c1cccc(-c2c(-c3ccc(F)cc3)nc3ccccn23)c1 | 10.7 (≈ 27.1 µM) | 2.7 (≈ 6.84 µM) | 3.2 | 8.5 (≈ 21.5 µM) | 2.8 | 29.7 (≈ 75.3 µM) |
| CC(C)(C)c1nc2ccc(-c3ccsc3)nn2c1-c1cccc(-c2ccco2)c1 | 8.6 (≈ 21.5 µM) | > 100 | – | > 100 | 4.8 | 41.3 (≈ 103 µM) |
| c1ccc(-c2cccc(-c3cnc4ccc(-c5ccsc5)cn34)c2)cc1 | 89.5 (≈ 254 µM) | > 100 | >1 | > 100 | >1.6 | > 142 |
| Fc1ccc(-c2nc3ccc(N4CCOCC4)cn3c2-c2cccc(-c3ccccc3)c2)cc1 | 6.7 (≈ 14.9 µM) | > 50 | >1 | > 50 | 1.7 | 11.1 (≈ 24.7 µM) |
| CCOC(=O)c1nc2ccc(-c3ccsc3)cn2c1-c1cccc(-c2ccccc2)c1 | 53.1 (≈ 125 µM) | > 67.7 | – | 67.7 (≈ 159 µM) | >2.2 | > 118 |
| CN1CCN(c2ccc3nc(-c4ccc(F)cc4)c(-c4ccc(-c5ccccc5)cc4)n3n2)CC1 | – | > 50 | >1 | > 50 | – | 45.3 (≈ 97.7 µM) |
| Fc1ccc(-c2nc3ccc(N4CCOCC4)nn3c2-c2ccc(-c3ccccc3)cc2)cc1 | – | > 50 | >1 | > 50 | – | 33.3 (≈ 73.9 µM) |
| Fc1ccc(-c2nc3ccc(N4CCOCC4)nn3c2-c2ccccc2-c2ccccc2)cc1 | 11.1 (≈ 24.6 µM) | 11 (≈ 24.4 µM) | 3 | 31 (≈ 68.8 µM) | 1 | 11.1 (≈ 24.6 µM) |
| COc1ccccc1-c1nc2ccccn2c1-c1cccc(-c2ccccc2O)c1 | 48.9 (≈ 125 µM) | 7.55 (≈ 19.2 µM) | 1.9 | 14.4 (≈ 36.7 µM) | 2 | 95.8 (≈ 244 µM) |
| Fc1ccc(-c2nc3ccccn3c2-c2cccc(-c3ccsc3)c2)cc1 | 11.1 (≈ 30 µM) | 2.3 (≈ 6.21 µM) | 3 | 7 (≈ 18.9 µM) | 5.1 | 56.7 (≈ 153 µM) |
| CC(C)(C)c1nc2ccc(-c3ccsc3)cn2c1-c1cccc(-c2ccccc2)c1 | 42.5 (≈ 104 µM) | 62.6 (≈ 153 µM) | >1.6 | > 100 | >2.4 | > 123 |
| CN1CCN(c2cccc(-c3c(-c4ccc(F)cc4)nc4ccccn34)c2)CC1 | 21.8 (≈ 56.4 µM) | – | – | – | 2.8 | 60.1 (≈ 156 µM) |
| Fc1ccc(-c2nc3ccccn3c2-c2ccc(-c3ccccc3)cc2)cc1 | 2.64 (≈ 7.24 µM) | – | – | – | – | 36 (≈ 98.8 µM) |
| Fc1ccc(-c2nc3ccc(-c4ccccc4)cn3c2-c2ccc(-c3ccccc3)cc2)cc1 | 4.5 (≈ 10.2 µM) | > 30 | – | 30 (≈ 68.1 µM) | 2.5 | 11.4 (≈ 25.9 µM) |
| Fc1ccc(-c2nc3ccccn3c2-c2cccc(-c3ccco3)c2)cc1 | 12.8 (≈ 36.1 µM) | – | – | – | 1.9 | 24.7 (≈ 69.7 µM) |
| Fc1ccc(-c2nc3ccc(N4CCOCC4)nn3c2-c2cccc(-c3ccccc3)c2)cc1 | – | 4 (≈ 8.88 µM) | 3 | 12 (≈ 26.6 µM) | – | 11.1 (≈ 24.6 µM) |
| Fc1ccc(-c2nc3ccccn3c2-c2cccc(-c3ccccc3)c2)cc1 | 34.9 (≈ 95.8 µM) | – | – | – | 1.7 | 60.4 (≈ 166 µM) |
| Fc1ccc(-c2nc3ccccn3c2-c2cccc(-c3cc4ccccc4o3)c2)cc1 | 28 (≈ 69.2 µM) | – | – | – | 2 | 54.9 (≈ 136 µM) |
| Fc1ccc(-c2nc3ccc(-c4ccccc4)nn3c2-c2ccc(-c3ccccc3)cc2)cc1 | – | > 50 | >1 | > 50 | – | 45.3 (≈ 103 µM) |

— ChEMBL document CHEMBL2390820, “3-Biphenylimidazo[1,2-a]pyridines or [1,2-b]pyridazines and analogues, novel Flaviviridae inhibitors” (Eur J Med Chem, 2013)
